This is an account of results in ChEMBL document CHEMBL1128218, “New alpha-thiol dipeptide dual inhibitors of angiotensin-I converting enzyme and neutral endopeptidase EC 3.4.24.11” (J Med Chem, 1995).

In one assay the target is T1, Neprilysin (Rattus norvegicus, UniProt P07861).
T1 sequence (P07861 whole entry): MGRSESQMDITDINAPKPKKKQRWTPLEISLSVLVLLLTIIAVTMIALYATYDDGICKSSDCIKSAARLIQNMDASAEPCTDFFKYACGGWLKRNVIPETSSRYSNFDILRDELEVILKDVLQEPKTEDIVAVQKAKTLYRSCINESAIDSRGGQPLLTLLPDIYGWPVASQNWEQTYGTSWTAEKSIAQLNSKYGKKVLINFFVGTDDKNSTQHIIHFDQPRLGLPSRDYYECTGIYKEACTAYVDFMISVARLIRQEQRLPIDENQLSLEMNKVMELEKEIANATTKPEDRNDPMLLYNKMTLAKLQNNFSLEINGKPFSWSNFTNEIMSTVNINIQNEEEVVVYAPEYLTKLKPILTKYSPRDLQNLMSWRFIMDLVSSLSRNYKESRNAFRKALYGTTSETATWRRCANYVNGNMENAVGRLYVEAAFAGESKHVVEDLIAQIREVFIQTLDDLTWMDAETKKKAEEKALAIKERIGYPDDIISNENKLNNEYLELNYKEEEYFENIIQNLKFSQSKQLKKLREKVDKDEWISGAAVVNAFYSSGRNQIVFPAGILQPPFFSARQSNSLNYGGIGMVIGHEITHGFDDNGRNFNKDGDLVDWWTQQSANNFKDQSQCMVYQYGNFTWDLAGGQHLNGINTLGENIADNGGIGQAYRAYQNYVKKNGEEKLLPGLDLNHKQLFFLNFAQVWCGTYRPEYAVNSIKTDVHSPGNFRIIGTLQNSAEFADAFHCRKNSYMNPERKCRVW
The assay is described as follows: Evaluation of in vitro inhibitory activity against Neutral endopeptidase. The essentials:
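Rat kidney cortex membrane homogenate (4.2 μg protein) preincubated 10 min at 25 °C with increasing inhibitor concentrations. Then 500 μM GAAP (final) in 50 mM Tris pH 7.4 with leucine aminopeptidase M, 25 min at 25 °C. Done in duplicate; IC50 from curves of seven points near the IC50.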

The target of assay [1] is T2, Angiotensin-converting enzyme (Rattus norvegicus) (UniProt P47820).
T2 sequence (whole entry): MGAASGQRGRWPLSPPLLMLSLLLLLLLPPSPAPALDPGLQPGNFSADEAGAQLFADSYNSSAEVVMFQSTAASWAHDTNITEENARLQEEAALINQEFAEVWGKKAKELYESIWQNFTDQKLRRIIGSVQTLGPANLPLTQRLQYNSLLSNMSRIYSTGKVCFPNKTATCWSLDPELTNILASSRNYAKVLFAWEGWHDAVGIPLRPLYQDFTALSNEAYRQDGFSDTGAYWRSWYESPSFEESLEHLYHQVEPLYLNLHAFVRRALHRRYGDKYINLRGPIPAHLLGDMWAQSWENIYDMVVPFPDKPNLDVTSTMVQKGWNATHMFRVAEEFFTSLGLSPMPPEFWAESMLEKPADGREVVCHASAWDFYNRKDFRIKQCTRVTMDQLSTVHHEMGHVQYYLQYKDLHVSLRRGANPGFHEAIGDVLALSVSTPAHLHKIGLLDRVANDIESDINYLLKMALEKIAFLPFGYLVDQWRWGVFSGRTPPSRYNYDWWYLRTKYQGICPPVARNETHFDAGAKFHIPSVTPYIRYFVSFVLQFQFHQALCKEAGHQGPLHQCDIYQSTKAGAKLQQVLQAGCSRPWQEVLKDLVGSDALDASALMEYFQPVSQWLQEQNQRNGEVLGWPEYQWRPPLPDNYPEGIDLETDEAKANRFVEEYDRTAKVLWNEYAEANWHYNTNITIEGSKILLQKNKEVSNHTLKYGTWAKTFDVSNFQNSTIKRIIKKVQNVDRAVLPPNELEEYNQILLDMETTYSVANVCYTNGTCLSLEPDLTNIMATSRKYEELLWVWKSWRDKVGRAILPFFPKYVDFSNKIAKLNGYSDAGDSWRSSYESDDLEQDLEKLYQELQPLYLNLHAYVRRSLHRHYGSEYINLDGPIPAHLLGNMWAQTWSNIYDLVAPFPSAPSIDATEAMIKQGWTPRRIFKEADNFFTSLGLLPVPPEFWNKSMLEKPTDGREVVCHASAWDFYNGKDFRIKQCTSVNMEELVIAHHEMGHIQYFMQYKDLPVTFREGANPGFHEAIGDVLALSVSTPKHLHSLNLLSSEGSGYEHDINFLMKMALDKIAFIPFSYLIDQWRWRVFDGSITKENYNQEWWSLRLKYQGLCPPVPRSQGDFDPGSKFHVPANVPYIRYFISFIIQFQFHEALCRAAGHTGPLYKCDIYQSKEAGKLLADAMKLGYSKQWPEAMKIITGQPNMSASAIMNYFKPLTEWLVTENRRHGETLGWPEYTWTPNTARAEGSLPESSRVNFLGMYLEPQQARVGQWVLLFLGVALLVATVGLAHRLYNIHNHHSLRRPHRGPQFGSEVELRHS
Put plainly: Evaluation of plasma inhibition of Angiotensin I converting enzyme activity in conscious rat 2 hours after intravenous administration at a dose of 10 mg/kg. The assay is classed as functional, organism-based. Further details: dose 10 mg/kg. The essentials:
(§1)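 Male conscious normotensive Sprague-Dawley rats (275-390 g) fitted the day before with femoral arterial and venous catheters under methohexital anesthesia. Three angiotensin-I challenges (300 ng/kg iv) given as baseline. Compound given iv, ia or po (12.3 mg/kg po dose in 3% cornstarch at 1 mg/mL), then AI challenges repeated at set times. Pressor response compared with the mean baseline response and expressed as % inhibition.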

Assay [2] has as its target T2, Angiotensin-converting enzyme (Rattus norvegicus). Put plainly: Evaluation of plasma inhibition of Angiotensin I converting enzyme activity in conscious rat 1 hour after intravenous administration at a dose of 10 mg/kg. The assay is classed as functional, organism-based. Further details: dose 10 mg/kg. The essentials:
as §1

Assay [3] has the same target. The assay is described as follows: Evaluation of plasma inhibition of Angiotensin I converting enzyme activity in conscious rat 4 hours after intravenous administration at a dose of 10 mg/kg. Type of assay: functional, organism-based. On the set-up: dose 10 mg/kg. The essentials: as §1

`CC(C)[C@H](S)C(=O)NC1(C(=O)N[C@@H](Cc2ccc(O)cc2)C(=O)O)CC1` showed an IC50 against Neprilysin of 5 nM. In addition, the results for the inhibition in assay [1], in assay [2] and in assay [3] were 43%, 91% and 30%, respectively.
On Neprilysin, `CC(C)[C@H](S)C(=O)NC1(C(=O)N[C@@H](Cc2ccc(F)cc2)C(=O)O)CCCC1` came in with an IC50 of 1.8 nM. In addition, the inhibition came to 80% in assay [1], 85% in assay [2] and 38% in assay [3].
`CC(C)[C@H](S)C(=O)NC1(C(=O)N[C@@H](CCc2ccccc2)C(=O)O)CCCC1`: inhibition against Neprilysin was half-maximal at 1.2 nM (IC50). Besides, the results for the inhibition in assay [1], in assay [2] and in assay [3] were 69%, 72% and 79%, respectively.
With `CC(C)[C@H](S)C(=O)NC1(C(=O)N[C@@H](Cc2c[nH]c3ccccc23)C(=O)O)CCCC1`, on Neprilysin, the concentration for half-maximal inhibition (IC50) stood at 2.1 nM. The results for the inhibition in assay [1], in assay [2] and in assay [3] were 92%, 98% and 86%, respectively.
Regarding `CC(C)[C@H](S)C(=O)NC(C)(C)C(=O)N[C@@H](Cc1ccc(O)cc1)C(=O)O`, on Neprilysin, the IC50 came out at 9.2 nM. Further, the inhibition is 81% in assay [1], 88% in assay [2] and 69% in assay [3].
In turn, `CC(C)[C@H](S)C(=O)NC1(C(=O)N[C@@H](Cc2ccsc2)C(=O)O)CCCC1` showed an IC50 against Neprilysin of 2.6 nM. For the same molecule, the figures for the inhibition in assay [1], in assay [2] and in assay [3] were 100%, 97% and 87%, respectively.
The molecule `CC(C)[C@H](S)C(=O)NC1(C(=O)N[C@@H](Cc2ccc(O)cc2)C(=O)O)CCOCC1` came in with an IC50 against Neprilysin of 6.4 nM. Also, the figures for the inhibition in assay [1], in assay [2] and in assay [3] were 27%, 43% and 4%, respectively.
The corresponding values for `CC(C)[C@H](S)C(=O)NC1(C(=O)N[C@@H](Cc2ccc(O)cc2)C(=O)O)CCCC1` are 1.5 nM, 91%, 90% and 83%.
The corresponding values for `CC(C)[C@H](S)C(=O)NC1(C(=O)N[C@@H](Cc2cccs2)C(=O)O)CCCC1` are 1.5 nM, 68%, 79% and 44%.
As for `O=C(CS)NC1(C(=O)N[C@@H](Cc2ccc(O)cc2)C(=O)O)CCCC1`, the IC50 against Neprilysin was 15 nM. The inhibition stood at 15% in assay [1], 44% in assay [2] and 7% in assay [3].
As to `CC(C)[C@H](S)C(=O)NC1(C(=O)N[C@@H](Cc2ccc(O)cc2)C(=O)O)Cc2ccccc2C1`, on Neprilysin, the IC50 came out at 25 nM. The inhibition turned out to be 59% in assay [1], 86% in assay [2] and 24% in assay [3].
With `CC(C)[C@H](S)C(=O)NC1(C(=O)N[C@@H](Cc2ccccn2)C(=O)O)CCCC1`, the IC50 at Neprilysin is 3 nM. Besides, the values for the inhibition in assay [1], in assay [2] and in assay [3] were 52%, 73% and 28%, respectively.
Take `O=C(O)[C@H](Cc1ccc(O)cc1)NC(=O)C1(NC(=O)[C@@H](S)Cc2ccccc2)CCCC1`: on Neprilysin, half-maximal inhibition (IC50) required 3 nM. The inhibition was determined as 75% in assay [1], 86% in assay [2] and 43% in assay [3].

One may read the IC50 as the midpoint of a concentration-inhibition curve. Low values mean inhibition by little substance, high ones a need for much substance. A word on the inhibition: it is the share of the control response that was lost under treatment.
